Measured values reported in ChEMBL document CHEMBL1629507, “Small molecule inhibitors of hantavirus infection” (Bioorg Med Chem Lett, 2010).
Calls of active or inactive are those of the source. The rule behind the calls is not given here. Where a SMILES comes first, the peptide text is derived from it. Bridges are numbered along the chain shown (N, C = ends).

Key:
Format in all cases: cell-based
[1] = target: T1, Integrin alpha-V/beta-3 (Homo sapiens) (UniProt P05106+P06756); test: Inhibition of human alphaVbeta3 receptor expressed in african green monkey Vero E6 cells assessed as inhibition of SNV infection in cells at 2 mM by immunofluorescent assay
Summary of the method: (§1)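 Vero E6 cells (10^4/well, duplicate wells) were grown 24 h at 37 °C in MEM with 2.5% FBS. They were pretreated 1 h at 37 °C with small molecules (1 µM) or cyclic peptides (2 mM, in PBS pH 7.4). SNV strain SN77734 (500–1,000 FFU/ml) was then added for 1 h, then washed out. After 24–36 h, cells were fixed and stained with anti-SNV N plus FITC antibody, and foci counted. % inhibition is relative to untreated cells, normalized to ReoPro 80 µg/ml set as 80%; at least 4 replicates.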

[2] = target: T1, Integrin alpha-V/beta-3 (Homo sapiens); test: Inhibition of human alphaVbeta3 receptor expressed in african green monkey Vero E6 cells assessed as inhibition of SNV infection in cells by immunofluorescent assay
Summary of the method: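 SNV infection of Vero E6 cells in a dose-response format. Cells were pretreated 1 h at 37 °C with compound across a concentration range, then exposed to virus for 1 h, washed, and cultured 24–36 h. Infected foci were counted by anti-N immunofluorescence. Inhibition was taken relative to untreated cells and normalized to ReoPro. EC50 derived from curves; points are the mean and standard error of N = 4.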

[3] = target: T1, Integrin alpha-V/beta-3 (Homo sapiens); test: Inhibition of human […] alphaVbeta3 expressed in african green monkey Vero E6 cells assessed as inhibition of Andes CHI-7913 viral entry at 10 uM
[4] = target: T1, Integrin alpha-V/beta-3 (Homo sapiens); test: Inhibition of human […] alphaVbeta3 expressed in african green monkey Vero E6 cells assessed as inhibition of SNV SN77734 entry at 1 mM
[5] = target: T1, Integrin alpha-V/beta-3 (Homo sapiens); test: Inhibition of human alphaVbeta3 receptor expressed in african green monkey Vero E6 cells assessed as inhibition of SNV infection in cells at 1 uM by immunofluorescent assay; summary of the method: as §1
[6] = target: T2, Integrin alpha-V/beta-1 (Homo sapiens) (UniProt P05556+P06756); test: Inhibition of human […] alphaVbeta1 expressed in african green monkey Vero E6 cells assessed as inhibition of PHV-1 entry at 1 mM
[7] = target: T1, Integrin alpha-V/beta-3 (Homo sapiens); test: Inhibition of human […] alphaVbeta3 expressed in african green monkey Vero E6 cells assessed as inhibition of Hantaan 76/118 viral entry at 10 uM
[8] = target: T2, Integrin alpha-V/beta-1 (Homo sapiens); test: Inhibition of human […] alphaVbeta1 expressed in african green monkey Vero E6 cells assessed as inhibition of PHV-1 entry at 10 uM
[9] = target: T1, Integrin alpha-V/beta-3 (Homo sapiens); test: Inhibition of human […] alphaVbeta3 expressed in african green monkey Vero E6 cells assessed as inhibition of Hantaan 76/118 viral entry at 1 mM
[10] = target: T1, Integrin alpha-V/beta-3 (Homo sapiens); test: Inhibition of human […] alphaVbeta3 expressed in african green monkey Vero E6 cells assessed as inhibition of Andes CHI-7913 viral entry at 1 mM
[11] = target: T1, Integrin alpha-V/beta-3 (Homo sapiens); test: Inhibition of human […] alphaVbeta3 expressed in african green monkey Vero E6 cells assessed as inhibition of SNV SN77734 entry at 10 uM

| SMILES | inhibition [5] [%] | further results |
| --- | --- | --- |
| CC(C)C[C@@H]1NC(=O)[C@H](CCC(N)=O)NC(=O)[C@H]([C@@H](C)O)NC(=O)[C@H](CCCCN)NC(=O)[C@H](C(C)C)NC(=O)[C@H](Cc2ccccc2)NC(=O)[C@@H]2CCCN2C(=O)[C@@H](N)CSSC[C@@H](C(=O)O)NC1=O (H-CPFVKTQLC-OH; disulfide 1-9) | – | inhibition [1]: 54.6% |
| O=C(NCc1cccs1)C(Cc1ccccc1)NS(=O)(=O)c1ccc2nsnc2c1 (racemic) | 29 | inhibition [2]: Dose-dependent effect; inhibition [3]: Active; inhibition [4]: Active; inhibition [6]: Active; inhibition [7]: Active; inhibition [8]: Active; inhibition [9]: Active; inhibition [10]: Active; inhibition [11]: Active |
| CC(C)[C@@H]1NC(=O)[C@H](Cc2ccccc2)NC(=O)[C@H]2CCCN2C(=O)[C@@H](N)CSSC[C@@H](C(=O)O)NC1=O | – | inhibition [3]: Active; inhibition [1]: 53%; inhibition [4]: Active; inhibition [6]: Active; inhibition [7]: Active; inhibition [8]: Active; inhibition [9]: Active; inhibition [10]: Active; inhibition [11]: Active |
| O=C(NCc1ccccc1Cl)C(Cc1ccccc1)NS(=O)(=O)c1cccc2nsnc12 (stereo not given) | 0 | – |
| O=C(NCCC1=CCCCC1)C(Cc1ccccc1)NS(=O)(=O)c1cccc2nsnc12 (stereo not given) | 0 | – |
| O=C(NCc1cccnc1)C(Cc1ccccc1)NS(=O)(=O)c1cccc2nsnc12 (stereo not given) | 35 | – |
| O=C(NCc1ccc(Cl)cc1)C1CCCN(c2ncnc3onc(-c4ccc(F)cc4)c23)C1 (stereo not given) | 23.6 | – |
| CCC1CCCCN1CCNC(=O)C(Cc1ccccc1)NS(=O)(=O)c1ccc2nsnc2c1 (stereo not given) | 0 | – |
| O=C(CC(NS(=O)(=O)c1ccc(Cl)cc1)c1ccco1)NCc1cccnc1 (stereo not given) | 9.6 | – |
| CN1CCN(c2ccccc2NC(=O)C(Cc2ccccc2)NS(=O)(=O)c2cccc3nsnc23)CC1 (stereo not given) | 9.6 | – |
| COc1ccc(CCNC(=O)C(Cc2ccccc2)NS(=O)(=O)c2ccc(Cl)cc2)cc1OC (stereo not given) | 14 | – |
| O=C(Cn1c(=O)n(Cc2ccc3c(c2)OCO3)c(=O)c2ccccc21)NCCc1ccccc1 | 25.9 | – |
| O=C1c2cccnc2C(=O)N1Cc1ccc(F)cc1S(=O)(=O)N1CCC(Cc2ccccc2)CC1 | 0 | – |
| CCCCN(CC)CCCNC(=O)C1CCCN(c2ncnc3onc(C)c23)C1 (stereo not given) | 3.1 | – |
| O=C(N/N=C/c1ccc(Br)s1)c1cc(-c2ccccc2)nc2ccccc12 | 5 | – |
| O=C(N/N=C1\C(=O)N(CN(Cc2ccccc2)Cc2ccccc2)c2ccccc21)c1cccs1 | 3.8 | – |
| O=C(CSc1nc2nccnc2c(=O)n1Cc1ccc2c(c1)OCO2)NCCc1ccccc1 | 8 | – |
| O=C(NCc1ccc2c(c1)OCO2)C(Cc1ccccc1)NS(=O)(=O)c1cccc2cccnc12 (racemic) | 46.5 | inhibition [2]: Dose-dependent effect; inhibition [3]: Active; inhibition [4]: Active; inhibition [6]: Active; inhibition [7]: Active; inhibition [8]: Active; inhibition [9]: Active; inhibition [10]: Active; inhibition [11]: Active |
| CCC(Sc1nc2ccsc2c(=O)n1Cc1ccc2c(c1)OCO2)C(=O)NCc1ccco1 (stereo not given) | 41 | – |
| O=c1c(/C=N/Cc2ccco2)c(CSc2ccc(Cl)cc2)[nH]n1-c1nc2ccccc2s1 | 29 | inhibition [2]: Dose-dependent effect; inhibition [3]: Active; inhibition [4]: Active; inhibition [6]: Active; inhibition [7]: Active; inhibition [8]: Active; inhibition [9]: Active; inhibition [10]: Active; inhibition [11]: Active |
| O=C(NCc1cccs1)C(Cc1ccccc1)NS(=O)(=O)c1cccc2cccnc12 (stereo not given) | 12 | – |
| O=S(=O)(c1cccc(SCc2ccccc2)c1)c1cccc(SCc2ccccc2)c1 | 44.2 | – |
| COc1ccc(NC(=O)C(Cc2ccccc2)NS(=O)(=O)c2cccc3cccnc23)c(OC)c1 (stereo not given) | 22.5 | – |

| SMILES | inhibition [5] [%] | further results |
| --- | --- | --- |
| Cc1noc2ncnc(N3CCCC(C(=O)NCc4ccc5c(c4)OCO5)C3)c12 (stereo not given) | 3 | – |
| O=C(NCc1ccccc1)C(Cc1ccccc1)NS(=O)(=O)c1cccc2cccnc12 (stereo not given) | 11.2 | – |
| COc1ccc(CNC(=O)C2CCCN(c3ncnc4onc(C)c34)C2)cc1 (stereo not given) | 4.6 | – |
| O=C(CCNS(=O)(=O)c1cccc2nsnc12)N(CCc1ccccc1)Cc1ccccc1 | 0 | – |
| COc1ccc(/C=N/NC(=O)c2sc3ccccc3c2Cl)cc1CSc1ccccn1 | 0 | – |
| Cc1ccc(CNC(=O)C(Cc2ccccc2)NS(=O)(=O)c2cccc3cccnc23)cc1 (stereo not given) | 0 | – |
| O=C(CCCn1c(=O)c2sccc2n(Cc2ccc(F)cc2Cl)c1=O)NCc1ccco1 | 12.2 | – |
| CCc1ccccc1NC(=O)C(Cc1ccccc1)NS(=O)(=O)c1cccc2nsnc12 (stereo not given) | 2 | – |
| O=C(NCCC1=CCCCC1)C(Cc1ccccc1)NS(=O)(=O)c1cccc2cccnc12 (stereo not given) | 19.3 | – |
| COc1ccc(Cc2cccc(CNC(=O)C3CCCN(c4ncnc5onc(-c6ccc(F)cc6)c45)C3)c2)cc1 (stereo not given) | 39 | – |
| C/C=C/C(=O)NC(=S)NNC(=O)C(Oc1ccccc1)Oc1ccccc1 | 16.1 | – |
| O=C(CSc1nc2ccccc2c(=O)n1Cc1ccc2c(c1)OCO2)NCc1ccco1 | 34.2 | – |
| O=C(NCc1ccco1)C(Cc1ccccc1)NS(=O)(=O)c1ccc2nsnc2c1 (stereo not given) | 21 | – |
| O=C(Cn1c(=O)n(Cc2ccco2)c(=O)c2sc3ccccc3c21)NCc1ccc(Cl)cc1 | 0 | – |
| O=C(NCCc1ccccc1)C(Cc1ccccc1)NS(=O)(=O)c1cccc2nsnc12 (stereo not given) | 0 | – |
| O=C1c2cccnc2C(=O)N1Cc1ccc(F)cc1S(=O)(=O)N1CCN(c2ccccc2F)CC1 | 2.3 | – |
| O=C(NCC1CCCO1)C(Cc1ccccc1)NS(=O)(=O)c1cccc2nsnc12 (stereo not given) | 2 | – |
| Cc1ccc(S(=O)(=O)N2CCN(C(=O)CSc3nnc(C)c(=O)[nH]3)C2c2ccccc2)cc1 (stereo not given) | 4 | – |
| CCOC(=O)C(NC(=O)/C(=C/c1ccc(Cl)cc1)NC(=O)c1ccco1)C(C)C (stereo not given) | 0 | – |
| CC1CCN(CCNC(=O)C(Cc2ccccc2)NS(=O)(=O)c2cccc3cccnc23)CC1 (stereo not given) | 7 | – |
| CCOc1ccccc1CNC(=O)C1CCCN(c2ncnc3onc(-c4ccc(F)cc4)c23)C1 (stereo not given) | 18 | – |
| COc1ccc(/C=C(\NC(=O)c2ccccc2)C(=O)NCCCCCC(=O)O)cc1 | 8 | – |
